According to ChEMBL document CHEMBL3862019, “Synthesis of novel ethyl 2,4-disubstituted 8-(trifluoromethyl)pyrido[2',3':3,4]pyrazolo[1,5-a]pyrimidine-9-carboxylate derivatives as promising anticancer agents” (Bioorg Med Chem Lett, 2016):
Activity calls are given as the source filed them. No cut-off for these calls is given here.

Columns and labels:
[1] = Cytotoxicity against human PC3 cells assessed as cell growth inhibition by MTT assay; type: functional, cell-based; details: PC-3
Procedure, shortened: (§1)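 IC50 values were read from dose–response curves for compounds that gave above 60% inhibition in the initial test. HUVEC (ATCC CRL-1730) served as the normal cell line.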

PC-3 = assay: Selectivity index, ratio of IC50 for HUVEC to IC50 for human PC3 cells
Procedure, shortened: (§2)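 SI is the IC50 in normal HUVEC divided by the IC50 of the same compound in the cancer cell line.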

[2] = Cytotoxicity against human HeLa cells assessed as cell growth inhibition by MTT assay; type: functional, cell-based; procedure, shortened: as §1
HeLa = assay: Selectivity index, ratio of IC50 for HUVEC to IC50 for human HeLa cells; procedure, shortened: as §2
[3] = Cytotoxicity against human MDA-MB-231 cells assessed as cell growth inhibition by MTT assay; type: functional, cell-based; procedure, shortened: as §1
[4] = Selectivity index, ratio of IC50 for HUVEC to IC50 for human MDA-MB-231 cells; procedure, shortened: as §2
[5] = Cytotoxicity against human HepG2 cells assessed as cell growth inhibition by MTT assay; type: functional, cell-based; procedure, shortened: as §1
HepG2 = assay: Selectivity index, ratio of IC50 for HUVEC to IC50 for human HepG2 cells; procedure, shortened: as §2
[6] = Cytotoxicity against HUVEC assessed as cell growth inhibition by MTT assay; type: toxicity, cell-based; details: human; procedure, shortened: as §1
[7] = Cytotoxicity against HUVEC assessed as cell growth inhibition up to 100 uM by MTT assay; type: toxicity, cell-based; details: human
[8] = target: T1, DNA topoisomerase 1 (Homo sapiens) (UniProt P11387); assay: Inhibition of human DNA TOP1 assessed as suppression of supercoiled plasmid HOT1 relaxation at 10 to 20 uM preincubated with enzyme followed by substrate addition measured after 30 mins by ethidium bromide dye-based agarose gel electrophoresis
T1 sequence (whole entry): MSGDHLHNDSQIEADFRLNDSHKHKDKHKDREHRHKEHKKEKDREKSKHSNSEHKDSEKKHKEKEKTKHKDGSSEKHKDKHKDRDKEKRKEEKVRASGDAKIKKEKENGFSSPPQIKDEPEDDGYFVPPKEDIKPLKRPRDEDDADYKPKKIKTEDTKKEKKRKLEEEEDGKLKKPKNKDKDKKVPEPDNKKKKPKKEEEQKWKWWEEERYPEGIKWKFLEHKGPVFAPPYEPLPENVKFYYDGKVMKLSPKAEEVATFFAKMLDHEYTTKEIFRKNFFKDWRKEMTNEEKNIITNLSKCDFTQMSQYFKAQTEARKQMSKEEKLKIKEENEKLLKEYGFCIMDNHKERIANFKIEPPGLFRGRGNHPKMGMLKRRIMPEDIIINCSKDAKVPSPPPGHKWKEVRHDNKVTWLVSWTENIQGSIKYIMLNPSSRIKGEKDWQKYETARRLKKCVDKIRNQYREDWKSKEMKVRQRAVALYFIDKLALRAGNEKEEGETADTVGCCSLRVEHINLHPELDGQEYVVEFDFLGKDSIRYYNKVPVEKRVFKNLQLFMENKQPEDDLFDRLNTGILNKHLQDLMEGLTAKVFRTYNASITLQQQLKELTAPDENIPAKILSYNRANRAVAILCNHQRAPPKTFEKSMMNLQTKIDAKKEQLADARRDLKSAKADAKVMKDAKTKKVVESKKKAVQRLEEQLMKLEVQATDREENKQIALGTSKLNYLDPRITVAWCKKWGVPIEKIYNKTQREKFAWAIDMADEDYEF
Procedure, shortened: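 Supercoiled plasmid pHOT1 was incubated with human topoisomerase I, with compound or camptothecin control at 10 and 20. Relaxation was resolved on a 1% agarose gel run with ethidium bromide, alongside supercoiled and relaxed DNA marker lanes.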

Compound | IC50 [1] | Ratio IC50 (PC-3) | IC50 [2] | Ratio IC50 (HeLa) | IC50 [3] | Ratio IC50 [4] | IC50 [5] | Ratio IC50 (HepG2) | IC50 [6] | Activity [6] | Activity [7] | inhibition [8]
CCOC(=O)c1cc2c(nc1C(F)(F)F)nn1c(-c3ccc(F)cc3)cc(-c3cccs3)nc21 | 15.1 µM | 5.68 | 15.3 µM | 5.61 | 17.1 µM | 5.02 | 16.8 µM | 5.11 | 85.9 µM |  |  | 
CCOC(=O)c1cc2c(nc1C(F)(F)F)nn1c(-c3ccc(OC(F)(F)F)cc3)cc(-c3cccs3)nc21 | 11.9 µM | 7.55 | 16.1 µM | 5.58 | 17.2 µM | 5.22 | 12.6 µM | 7.13 | 89.9 µM |  |  | 
O=c1[nH]cc(F)c(=O)[nH]1 [FLUOROURACIL] | 1.8 µM | 44.22 | 1.6 µM | 49.75 | 1.9 µM | 41.89 | 1.8 µM | 44.22 | 79.6 µM |  |  | 
CCOC(=O)c1cc2c(nc1C(F)(F)F)nn1c(-c3c(F)cc(OC)cc3F)cc(-c3cccs3)nc21 | 22.8 µM | 4.07 | 20.4 µM | 4.54 | 21.1 µM | 4.39 | 23.5 µM | 3.94 | 92.8 µM |  |  | 
CCOC(=O)c1cc2c(nc1C(F)(F)F)nn1c(-c3ccccc3C)cc(-c3cccs3)nc21 |  |  |  |  |  |  |  |  |  | Non-Toxic |  | 
CCOC(=O)c1cc2c(nc1C(F)(F)F)nn1c(CC)cc(CC)nc21 |  |  |  |  |  |  |  |  |  |  | Non-Toxic | 
CCOC(=O)c1cc2c(nc1C(F)(F)F)nn1c(C)cc(C)nc21 | 22.1 µM | 4.48 | 18.2 µM | 5.45 | 20.1 µM | 4.93 | 21.2 µM | 4.67 | 99.2 µM |  |  | 
CCOC(=O)c1cc2c(nc1C(F)(F)F)nn1c(-c3ccc[nH]3)cc(-c3ccccc3)nc21 | 12.1 µM | 7.86 | 13.1 µM | 7.26 | 10.3 µM | 9.24 | 14.8 µM | 6.43 | 95.2 µM |  |  | Active
CCOC(=O)c1cc2c(nc1C(F)(F)F)nn1c(-c3ccc(OC)cc3)cc(-c3ccc(OC)cc3)nc21 |  |  |  |  |  |  |  |  |  | Non-Toxic |  | 
CCOC(=O)c1cc2c(nc1C(F)(F)F)nn1c(-c3ccc([N+](=O)[O-])cc3)cc(-c3ccccc3)nc21 | 16.3 µM | 5.57 | 18.2 µM | 4.98 | 12.2 µM | 7.44 | 14.2 µM | 6.39 | 90.8 µM |  |  | 
CCOC(=O)c1cc2c(nc1C(F)(F)F)nn1c(-c3ccc(Cl)cc3)cc(-c3ccccc3)nc21 |  |  |  |  |  |  |  |  |  | Non-Toxic |  | 
CCOC(=O)c1cc2c(nc1C(F)(F)F)nn1c(C(F)(F)F)cc(C)nc21 |  |  | 25.6 µM | 3.44 | 24.3 µM | 3.62 |  |  | 88.2 µM |  |  | 
CCOC(=O)c1cc2c(nc1C(F)(F)F)nn1c(-c3ccc(F)cc3)cc(-c3ccc(OC)cc3)nc21 | 15.9 µM | 5.43 | 15.8 µM | 5.46 | 17.2 µM | 5.02 | 16.1 µM | 5.36 | 86.4 µM |  |  | 
CCOC(=O)c1cc2c(nc1C(F)(F)F)nn1ccc(C)nc21 | 11.4 µM | 8.17 | 10.6 µM | 8.79 | 12.1 µM | 7.7 | 11.8 µM | 7.89 | 93.2 µM |  |  | Active
CCOC(=O)c1cc2c(nc1C(F)(F)F)nn1c(-c3ccc(OC)cc3)cc(-c3ccccc3)nc21 |  |  |  |  |  |  |  |  |  | Non-Toxic |  | 
CCOC(=O)c1cc2c(nc1C(F)(F)F)nn1c(-c3ccccc3)cc(C)nc21 |  |  | 29.8 µM | 3.05 | 28.6 µM | 3.18 |  |  | 91.1 µM |  |  | 
